This note sets out measurements from ChEMBL document CHEMBL1147518, “Hydroxytriamides as potent gamma-secretase inhibitors” (Bioorg Med Chem Lett, 2004).

Some results are limits rather than exact numbers.

The target of test [1] is Gamma-secretase. As to the kind of experiment: Inhibition of gamma-secretase activity in H4 human neuroglioma cells by measuring amyloid beta production. Type of test: cell-based. The procedure, abridged: (§1)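 H4 human neuroglioma cells expressing HPLAP-βAPP164SFAD, grown in high-glucose DMEM with 10% FBS, pen-strep, 2 mM glutamine and geneticin, plated in 96 wells; after attachment, medium swapped for Ultraculture containing compound (1% DMSO final), overnight incubation. Aβ1-40 in conditioned medium measured by sandwich ELISA (C-terminal Aβ40-specific capture, HRP N-terminal detection, TMB/phosphoric acid). Means of two experiments, 16 data points each.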

Test [2] concerns the target Gamma-secretase. Kind of test: Inhibition of gamma-secretase activity in H4 human neuroglioma cells by measuring amyloid beta production; Inactive. The test is classed as cell-based. The procedure, abridged: as §1

By IC50 is commonly meant the concentration at which inhibition is half-maximal. High values mean lower potency, low ones higher potency. As to `CCCCN(C)C(=O)[C@H](CC1CCCCC1)NC(=O)[C@H](CC(C)C)NC(=O)[C@@H](OC)c1ccccc1`, the IC50 in test [1] was 2000 nM.
On the same count and under the same terms, then `CCCCN(C)C(=O)[C@H](CC1CCCCC1)NC(=O)[C@H](CC(C)C)NC(=O)Cc1cc(C(F)(F)F)cc(C(F)(F)F)c1`, with 408 nM.
Turning to `CCCCN(C)C(=O)[C@H](CC1CCCCC1)NC(=O)[C@H](CC(C)C)NC(=O)Cc1ccc(N)cc1`, the IC50 in test [1] amounted to 1100 nM.
On the same count and under the same terms, then `CCCCN(C)C(=O)[C@H](CC1CCCCC1)NC(=O)[C@H](CC(C)C)NC(=O)[C@@](C)(OC)c1ccccc1`, with more than 2500 nM.
Still for that read-out and setting: then `CCCCN(C)C(=O)[C@H](CC1CCCCC1)NC(=O)[C@H](CC(C)C)NC(=O)Cc1cccc(Cl)c1`, with 52 nM; and `COC(=O)[C@H](CC1CCCCC1)NC(=O)[C@H](CC(C)C)NC(=O)Cc1ccccc1`, with 800 nM.
On the same count and under the same terms, then `CCCCN(C)C(=O)[C@H](CC1CCCCC1)NC(=O)[C@H](Cc1ccccc1)NC(=O)Cc1cc(F)cc(F)c1`, with 2400 nM.
Molecule `CC(C)C[C@H](NC(=O)Cc1ccc2ccccc2c1)C(=O)N[C@@H](CC1CCCCC1)[C@H](O)Cc1ccccc1C(=O)NC(C)(C)C` came in with an IC50 in test [1] of 4.7 nM.
As to `CCCCN(C)C(=O)[C@H](CC1CCCCC1)NC(=O)CNC(=O)Cc1cc(F)cc(F)c1`, in test [1], 300 nM corresponded to half-maximal inhibition (IC50).
`CCCCNC(=O)[C@H](CC1CCCCC1)NC(=O)[C@H](CC(C)C)NC(=O)Cc1ccccc1` returned an IC50 in test [1] of 240 nM.
Same read-out and setting: the value for `CCCCN(C)C(=O)[C@H](CC1CCCCC1)NC(=O)[C@H](CC(C)C)NC(=O)CCc1ccccc1` was 160 nM.
For the molecule `CCCCN(C)C(=O)[C@H](CCCCN)NC(=O)[C@H](CC(C)C)NC(=O)Cc1cc(F)cc(F)c1`, the IC50 in test [2] is more than 2500 nM.
For `CCCCN(C)C(=O)[C@H](CC1CCCCC1)NC(=O)[C@H](CC(C)C)NC(=O)/C=C/c1ccccc1`, in test [1], the IC50 is more than 2600 nM.
Same read-out and setting: the value for `CC(C)C[C@H](NC(=O)Cc1ccccc1)C(=O)N[C@@H](CC1CCCCC1)C(=O)N(C)C` was 102 nM.
For the molecule `CCCCN(C)C(=O)[C@H](CC(=O)O)NC(=O)[C@H](CC(C)C)NC(=O)Cc1cc(F)cc(F)c1`, the IC50 in test [2] was more than 2500 nM.
Regarding `CCOC(=O)[C@H](CC1CCCCC1)NC(=O)[C@H](CC(C)C)NC(=O)Cc1ccccc1`, in test [1], the IC50 is 900 nM.
On the same count and under the same terms, the value for `CCCCN(C)C(=O)[C@H](CC1CCCCC1)NC(=O)[C@H](CC(C)C)NC(=O)[C@](C)(O)c1ccccc1` was more than 2500 nM; that for `CCCCN(C)C(=O)[C@H](CC1CCCCC1)NC(=O)[C@H](CC(C)C)NC(=O)[C@H](OC)c1ccccc1` was more than 2500 nM; that for `CC(C)C[C@H](NC(=O)Cc1ccccc1)C(=O)N[C@@H](CC1CCCCC1)C(=O)N1CCCCC1` was 50 nM.
`CCCCN(C)C(=O)[C@H](CC1CCCCC1)NC(=O)[C@@H](CC(C)C)NC(=O)Cc1cc(F)cc(F)c1` had an IC50 in test [2] of more than 2500 nM.
Turning to `CCCCN(C)C(=O)[C@H](CC1CCCCC1)NC(=O)[C@H](CC(C)C)NC(=O)[C@H](O)c1ccccc1`, the IC50 in test [1] worked out at 240 nM.
On the same count and under the same terms, then `CCCCN(C)C(=O)[C@H](CC1CCCCC1)NC(=O)[C@H](CC(C)C)NC(=O)Cc1cccc(OC)c1`, with 480 nM; and `CCCCN(C)C(=O)[C@H](CC1CCCCC1)NC(=O)[C@H](CC(C)C)NC(=O)Cc1cccc(F)c1`, with 20 nM; and `CCCCN(C)C(=O)[C@H](CC1CCCCC1)NC(=O)[C@H](CC(C)C)NC(=O)Cc1ccc(F)cc1`, with 36 nM.
On the same count and under the same terms, then `CC(C)CCC(=O)[C@H](CC1CCCCC1)NC(=O)[C@H](CC(C)C)NC(=O)Cc1ccccc1`, with 300 nM; and `CCCCN(C)C(=O)[C@H](CC1CCCCC1)NC(=O)[C@H](CC(C)C)NC(=O)[C@](C)(OC)c1ccccc1`, with more than 2500 nM.
Molecule `CC(C)CNC(=O)[C@H](CC1CCCCC1)NC(=O)[C@H](CC(C)C)NC(=O)Cc1ccccc1` came in with an IC50 in test [1] of 150 nM.
The same measure, in the same setting: then `CCCCN(C)C(=O)[C@H](CC1CCCCC1)NC(=O)[C@@H]1CCCCN1C(=O)[C@@H](O)c1ccccc1`, with more than 2500 nM.
On the same count and under the same terms, the value for `CCCCN(C)C(=O)[C@H](CC1CCCCC1)NC(=O)[C@H](CC(C)C)NC(=O)C(O)(O)c1ccccc1` was 1 nM; that for `CCCCN(C)C(=O)[C@H](CC1CCCCC1)NC(=O)[C@H](C)NC(=O)Cc1cc(F)cc(F)c1` was 32 nM.
Same read-out and setting: the value for `CCCCN(C)C(=O)[C@H](CC1CCCCC1)NC(=O)[C@H](CC(C)C)NC(=O)Cc1ccccc1F` was 280 nM; that for `CC(C)C[C@H](NC(=O)Cc1ccccc1)C(=O)N[C@@H](CC1CCCCC1)C(=O)N(C)CC(C)C` was 13 nM; that for `CCCCN(C)C(=O)[C@@H](CC1CCCCC1)NC(=O)[C@H](CC(C)C)NC(=O)Cc1ccccc1` was 1000 nM.
On to `CC(C)CC[C@@H](O)[C@H](CC1CCCCC1)NC(=O)[C@H](CC(C)C)NC(=O)Cc1ccccc1`, for which, in test [1], the IC50 came to 1200 nM.
The same measure, in the same setting: the value for `CCCCN(C)C(=O)[C@H](CC1CCCCC1)NC(=O)[C@H](CC(C)C)NC(=O)c1ccccc1` was 3200 nM.
With `CC(C)C[C@H](NC(=O)Cc1ccccc1)C(=O)N[C@@H](CC1CCCCC1)C(=O)N(C)Cc1ccccc1`, the midpoint of inhibition in test [1], the IC50, lay at 39 nM.
The molecule `CCCCN(C)C(=O)[C@H](CC1CCCCC1)NC(=O)[C@H](CC(C)C)NC(=O)Cc1cccc(C)c1` showed an IC50 in test [1] of 454 nM.
On the same count and under the same terms, the value for `CON(C)C(=O)[C@H](CC1CCCCC1)NC(=O)[C@H](CC(C)C)NC(=O)Cc1ccccc1` was 130 nM; that for `CCCCN(C)C(=O)[C@H](CC1CCCCC1)NC(=O)[C@H](CC(C)C)NC(=O)Cc1cc(OC)cc(OC)c1` was 800 nM.
In turn, `CCCCN(CC)C(=O)[C@H](CC1CCCCC1)NC(=O)[C@H](CC(C)C)NC(=O)Cc1ccccc1` displayed an IC50 in test [1] of 55 nM.
Still for that read-out and setting: then `CCCCN(C)C(=O)[C@H](CC1CCCCC1)NC(=O)[C@H](CC(C)C)NC(=O)Cc1ccccc1`, with 17 nM; and `CCCCN(C)C(=O)[C@@H]1Cc2ccccc2CN1C(=O)[C@H](CC(C)C)NC(=O)[C@@H](O)c1ccccc1`, with 66 nM; and `CCCCN(C)C(=O)[C@H](CC1CCCCC1)NC[C@H](CC(C)C)NC(=O)[C@@H](O)c1ccccc1`, with more than 2500 nM.
The same measure, in the same setting: then `CCCCN(C)C(=O)[C@H](CC1CCCCC1)NC(=O)[C@H](CC(C)C)NC(=O)Cc1cccc(N)c1`, with more than 2500 nM.
`CCCCN(C)C(=O)[C@H](CC1CCCCC1)NC(=O)[C@@H]1CCCN1C(=O)Cc1cc(F)cc(F)c1`: the IC50 in test [2] was more than 2500 nM.
As to `CCCCN(C)C[C@H](CC1CCCCC1)NC(=O)[C@H](CC(C)C)NC(=O)Cc1ccccc1`, the IC50 in test [1] is 1700 nM.
